Calls of active or inactive are those of the source.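 Rule for the calls, unless noted: active = potentiation averaged over duplicate wells exceeding buffer-only control mean by more than 3 SD; inactive = the rest.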
tested on: not listed separately; assay: thallium flux activation in parental CHO cells, counter-screen for KCNQ1 potentiator project (AID 493006;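 active = duplicate-averaged activation above buffer control mean plus 5 SD of those controls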); details: parental CHO-K1 cells, FluxOR thallium flux, at 10 µM; hits give high values
Procedure, shortened: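 Assay system: Untransfected host CHO-K1 cells with FluxOR thallium dye | Probe or stimulus: Potassium/thallium depolarization pulse | Schedule: Overnight 37 °C plating, 90 min RT dye, 20 min compound | Detection: Kinetic thallium-flux fluorescence | Read-out: Max-minus-min fluorescence over baseline, percent of buffer-to-R-L3 span | Benchmarks: Low control buffer, high control R-L3 activator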

Row | Compound | activation | outcome
1 | S=c1[nH]nc(-c2ccco2)n1/N=C/c1ccc(Cl)cc1Cl | 174% (active) | 
2 | Cc1ccnc(NC(=O)CNC(=O)c2ccc3c(c2)OCO3)c1 |  | inactive
3 | O=C(Nc1nnc(-c2ccc3c(c2)CCCC3)o1)c1c(F)cccc1F | 148% (active) | 
4 | Cc1ccc(-n2cnnn2)c2cccnc12 |  | inactive
5 | Cc1ccc2nc3c(cc(C(=O)NCC4CCCO4)c(=N)n3C3CCCC3)c(=O)n2c1 (stereo not given) |  | inactive
6 | O=C1c2ccccc2NC(c2ccccc2O)N1O (stereo not given) | 248% (active) | 
7 | Cc1cc(SCNC(=O)c2ccccc2)ncn1 |  | inactive
8 | Cc1ccc(O)c(C(=O)CC(=O)c2cccc(F)c2)c1 |  | inactive
9 | Cc1cccn2c(=O)nc(SCC(=O)N3N=C(c4cccs4)CC3c3ccc(F)cc3)nc12 (stereo not given) |  | inactive
10 | CC(C)[N+]1(C)[C@@H]2CC[C@H]1CC(OC(=O)C(CO)c1ccccc1)C2 (stereo not given in full) |  | inactive
11 | COc1ccc(CN(C)C(=O)c2ccc3ccccc3n2)cc1F |  | inactive
12 | Cc1cc(NC(=O)CSc2cn(CCNC(=O)c3ccc(F)cc3)c3ccccc23)no1 |  | inactive
13 | O=C(NCC1CCCO1)c1ccc2c(c1)S(=O)(=O)c1ccccc1C2=O (stereo not given) |  | inactive
14 | O=C(Nc1nc(=O)c2ccccc2s1)c1ccc(F)cc1 |  | inactive
15 | CC(/C=N/n1c(-c2ccc(C)cc2)n[nH]c1=S)=C\c1ccco1 |  | inactive
16 | CCOC(=O)c1c(NC(=O)C(C)N2CCN(C(=O)c3ccco3)CC2)sc2c1CCCC2 (stereo not given) |  | inactive
17 | O=C(Cn1ncc2c(=O)oc3ccccc3c21)N1CCN(C(=O)c2ccco2)CC1 |  | inactive
18 | S=c1nc(-c2ccccc2)[nH]c2ccc(Br)cc12 | 578% (active) | 
19 | COc1cc(CNCc2ccccn2)ccc1OCc1ccc(Cl)cc1 |  | inactive
20 | Cc1cc2n(n1)SC(Nc1ccc(F)c(Cl)c1)N2 (stereo not given) |  | inactive

Row | Compound | activation | outcome
21 | CNC(=O)c1nnsc1S(=O)c1ccc(Cl)cc1 (stereo not given) |  | inactive
22 | CCCC(=O)Nc1ccc(S(=O)(=O)N2CCC(c3nc4ccccc4[nH]3)CC2)cc1 |  | inactive
23 | CNc1nc(N)c([N+](=O)[O-])c(Nc2cccc(F)c2)n1 |  | inactive
24 | CCC1CCCCN1C(=S)NC(=O)c1ccc([N+](=O)[O-])cc1 (stereo not given) | 244% (active) | 
25 | O=C(Cn1c(C(F)(F)F)nc2ccccc21)N=Nc1c(O)[nH]c2ccc(Br)cc12 |  | inactive
26 | CCn1c(=S)[nH]c2sc3c(c2c1=O)CCCC3 | 338% (active) | 
27 | Cc1ccccc1-n1cnnc1SCC(=O)N1CCN(c2ccccc2)CC1 | 200% (active) | 
28 | COc1cccc(C(=O)NNC(=O)C(=O)Nc2cccc(Cl)c2C)c1 | 195% (active) | 
29 | Nc1nc(-c2ccccc2)c(N=Nc2ccccc2Cl)s1 | 488% (active) | 
30 | Cc1sc(-n2c(C)cc(/C=C3\SC(=S)NC3=O)c2C)c(C#N)c1C | 145% (active) | 
31 | ON/C=N/C(=S)Nc1ncc(C(F)(F)F)cc1Cl | 264% (active) | 
32 | Cc1c(/C=N\NC(=O)c2ccc(F)cc2)cnn1C |  | inactive
33 | O=c1c2cccnc2n(-c2ccccc2)n1Cc1ccc(Cl)cc1 |  | inactive
34 | NNC(=O)c1sccc1OCc1ccc(Cl)cc1Cl |  | inactive
35 | CCCSc1nnc(-c2cnn(-c3ccccc3)c2-n2cccc2)n1C |  | inactive
36 | COc1ccc(-c2cc3nc(C)c(CCC(=O)NC(C)CCc4ccco4)c(C)n3n2)c(OC)c1 (stereo not given) |  | inactive
37 | CC(=O)NC1=C(NC2CCS(=O)(=O)C2)C(=O)c2ccccc2C1=O (stereo not given) |  | inactive
38 | CCOc1ccc(C(=O)NC(=S)N(Cc2ccccc2)Cc2ccccc2)cc1 | 395% (active) | 
39 | CC1CCN(C(=S)NC(=O)c2cccs2)CC1 | 143% (active) | 
40 | Oc1c(N=NC(=S)Nc2ccccc2F)c2ccccc2n1Cc1ccc(F)cc1 |  | inactive

biological target: Potassium voltage-gated channel subfamily KQT member 1 (Homo sapiens) (UniProt P51787); assay: KCNQ1 potassium channel potentiators, confirmation, FluxOR thallium flux, CHO cells, duplicates (AID 493007); details: KCNQ1 cell line, FluxOR thallium flux fluorescence, at 10 µM; hits give high values, % of reference activator effect, buffer zero;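 for outcome: cells depolarized by a potassium plus thallium sulfate stimulus after compound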
Sequence (P51787 whole entry, looked up): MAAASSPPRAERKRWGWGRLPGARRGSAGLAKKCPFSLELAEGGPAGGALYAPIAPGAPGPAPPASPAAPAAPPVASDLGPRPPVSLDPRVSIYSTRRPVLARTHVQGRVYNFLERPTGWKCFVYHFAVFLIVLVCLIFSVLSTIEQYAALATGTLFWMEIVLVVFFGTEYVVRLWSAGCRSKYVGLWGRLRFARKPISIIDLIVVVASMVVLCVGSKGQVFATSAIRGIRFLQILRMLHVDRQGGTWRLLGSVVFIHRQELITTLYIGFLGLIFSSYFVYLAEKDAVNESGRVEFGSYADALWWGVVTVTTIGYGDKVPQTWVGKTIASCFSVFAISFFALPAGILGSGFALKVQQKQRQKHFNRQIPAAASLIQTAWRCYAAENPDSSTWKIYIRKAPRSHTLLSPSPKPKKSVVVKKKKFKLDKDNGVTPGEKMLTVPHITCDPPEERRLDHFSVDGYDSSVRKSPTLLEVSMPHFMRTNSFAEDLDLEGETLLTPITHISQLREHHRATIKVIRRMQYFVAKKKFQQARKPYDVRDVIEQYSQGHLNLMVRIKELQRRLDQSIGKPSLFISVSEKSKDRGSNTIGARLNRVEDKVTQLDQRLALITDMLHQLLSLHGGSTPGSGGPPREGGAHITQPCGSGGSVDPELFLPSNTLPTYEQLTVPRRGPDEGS
Procedure, shortened: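 Material: KCNQ1-expressing CHO cell line; Incubation: FluxOR dye loading 90 min, compound exposure 20 min, room temperature; Detection: FluxOR Tl+ flux fluorescence, 10 s baseline plus 110 s recording; Read-out: percent activation between buffer and R-L3 responses; Control set: buffer-only wells as 0% and R-L3 activator as 100%; Replication: duplicate wells per compound.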

Row | Compound | potentiation | outcome
41 | S=c1[nH]nc(-c2ccco2)n1/N=C/c1ccc(Cl)cc1Cl | 48% (active) | 
42 | Cc1ccnc(NC(=O)CNC(=O)c2ccc3c(c2)OCO3)c1 |  | inactive
43 | O=C(Nc1nnc(-c2ccc3c(c2)CCCC3)o1)c1c(F)cccc1F | 25% (active) | 
44 | Cc1ccc(-n2cnnn2)c2cccnc12 |  | inactive
45 | Cc1ccc2nc3c(cc(C(=O)NCC4CCCO4)c(=N)n3C3CCCC3)c(=O)n2c1 (stereo not given) |  | inactive
46 | O=C1c2ccccc2NC(c2ccccc2O)N1O (stereo not given) | 82% (active) | 
47 | Cc1cc(SCNC(=O)c2ccccc2)ncn1 |  | inactive
48 | Cc1ccc(O)c(C(=O)CC(=O)c2cccc(F)c2)c1 | 24% (active) | 
49 | Cc1cccn2c(=O)nc(SCC(=O)N3N=C(c4cccs4)CC3c3ccc(F)cc3)nc12 (stereo not given) |  | inactive
50 | CC(C)[N+]1(C)[C@@H]2CC[C@H]1CC(OC(=O)C(CO)c1ccccc1)C2 (stereo not given in full) |  | inactive
51 | COc1ccc(CN(C)C(=O)c2ccc3ccccc3n2)cc1F |  | inactive
52 | Cc1cc(NC(=O)CSc2cn(CCNC(=O)c3ccc(F)cc3)c3ccccc23)no1 |  | inactive
53 | O=C(NCC1CCCO1)c1ccc2c(c1)S(=O)(=O)c1ccccc1C2=O (stereo not given) |  | inactive
54 | O=C(Nc1nc(=O)c2ccccc2s1)c1ccc(F)cc1 |  | inactive
55 | CC(/C=N/n1c(-c2ccc(C)cc2)n[nH]c1=S)=C\c1ccco1 |  | inactive
56 | CCOC(=O)c1c(NC(=O)C(C)N2CCN(C(=O)c3ccco3)CC2)sc2c1CCCC2 (stereo not given) | 53% (active) | 
57 | O=C(Cn1ncc2c(=O)oc3ccccc3c21)N1CCN(C(=O)c2ccco2)CC1 |  | inactive
58 | S=c1nc(-c2ccccc2)[nH]c2ccc(Br)cc12 | 294% (active) | 
59 | COc1cc(CNCc2ccccn2)ccc1OCc1ccc(Cl)cc1 |  | inactive
60 | Cc1cc2n(n1)SC(Nc1ccc(F)c(Cl)c1)N2 (stereo not given) |  | inactive

Row | Compound | potentiation | outcome
61 | CNC(=O)c1nnsc1S(=O)c1ccc(Cl)cc1 (stereo not given) |  | inactive
62 | CCCC(=O)Nc1ccc(S(=O)(=O)N2CCC(c3nc4ccccc4[nH]3)CC2)cc1 |  | inactive
63 | CNc1nc(N)c([N+](=O)[O-])c(Nc2cccc(F)c2)n1 |  | inactive
64 | CCC1CCCCN1C(=S)NC(=O)c1ccc([N+](=O)[O-])cc1 (stereo not given) | 92.5% (active) | 
65 | O=C(Cn1c(C(F)(F)F)nc2ccccc21)N=Nc1c(O)[nH]c2ccc(Br)cc12 |  | inactive
66 | CCn1c(=S)[nH]c2sc3c(c2c1=O)CCCC3 | 149% (active) | 
67 | Cc1ccccc1-n1cnnc1SCC(=O)N1CCN(c2ccccc2)CC1 | 49.5% (active) | 
68 | COc1cccc(C(=O)NNC(=O)C(=O)Nc2cccc(Cl)c2C)c1 | 128% (active) | 
69 | Nc1nc(-c2ccccc2)c(N=Nc2ccccc2Cl)s1 | 168% (active) | 
70 | Cc1sc(-n2c(C)cc(/C=C3\SC(=S)NC3=O)c2C)c(C#N)c1C | 36% (active) | 
71 | ON/C=N/C(=S)Nc1ncc(C(F)(F)F)cc1Cl | 69% (active) | 
72 | Cc1c(/C=N\NC(=O)c2ccc(F)cc2)cnn1C |  | inactive
73 | O=c1c2cccnc2n(-c2ccccc2)n1Cc1ccc(Cl)cc1 |  | inactive
74 | NNC(=O)c1sccc1OCc1ccc(Cl)cc1Cl |  | inactive
75 | CCCSc1nnc(-c2cnn(-c3ccccc3)c2-n2cccc2)n1C |  | inactive
76 | COc1ccc(-c2cc3nc(C)c(CCC(=O)NC(C)CCc4ccco4)c(C)n3n2)c(OC)c1 (stereo not given) |  | inactive
77 | CC(=O)NC1=C(NC2CCS(=O)(=O)C2)C(=O)c2ccccc2C1=O (stereo not given) |  | inactive
78 | CCOc1ccc(C(=O)NC(=S)N(Cc2ccccc2)Cc2ccccc2)cc1 | 296% (active) | 
79 | CC1CCN(C(=S)NC(=O)c2cccs2)CC1 | 28.5% (active) | 
80 | Oc1c(N=NC(=S)Nc2ccccc2F)c2ccccc2n1Cc1ccc(F)cc1 | 19.5% (active) | 

— PubChem BioAssay
